# Sampled rows, rich in hits. Any-hit rate of the full collection: about 3.6%.
# HSF-1 act – increases HSF-1 driven luciferase reporter signal; NIH3T3-HGL HSF-1 luciferase reporter, MG132, 8 h; 100% = twice DMSO control signal; activation, % at 9 µM; 1.7% of 300,000 active;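 active means mean replicate activation of at least 50% with a set share of replicates each reaching 50%; inconclusive means only one of those two conditions met; inactive means mean below 50% and too few replicates reaching it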;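 further: 0% = median of the neutral control wells and 100% = twice that signal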
# SR-BI HDL uptake – mouse SR-BI HDL lipid transfer inhibition. Q61009. ldlA[mSR-BI] CHO cells, DiI-HDL uptake fluorescence, 3 h. inhibition, % at 12.5 µM. 0.96% of 320,000 active. AID 488896;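 active means mean replicate inhibition of at least 70% and a set share of replicates each scoring 70 or more; inconclusive means meets just one of the two criteria; inactive means fails both criteria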;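 further: 0% = median of neutral control wells and 100% = median of positive control wells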
# Target sequence (Q61009 whole entry, looked up): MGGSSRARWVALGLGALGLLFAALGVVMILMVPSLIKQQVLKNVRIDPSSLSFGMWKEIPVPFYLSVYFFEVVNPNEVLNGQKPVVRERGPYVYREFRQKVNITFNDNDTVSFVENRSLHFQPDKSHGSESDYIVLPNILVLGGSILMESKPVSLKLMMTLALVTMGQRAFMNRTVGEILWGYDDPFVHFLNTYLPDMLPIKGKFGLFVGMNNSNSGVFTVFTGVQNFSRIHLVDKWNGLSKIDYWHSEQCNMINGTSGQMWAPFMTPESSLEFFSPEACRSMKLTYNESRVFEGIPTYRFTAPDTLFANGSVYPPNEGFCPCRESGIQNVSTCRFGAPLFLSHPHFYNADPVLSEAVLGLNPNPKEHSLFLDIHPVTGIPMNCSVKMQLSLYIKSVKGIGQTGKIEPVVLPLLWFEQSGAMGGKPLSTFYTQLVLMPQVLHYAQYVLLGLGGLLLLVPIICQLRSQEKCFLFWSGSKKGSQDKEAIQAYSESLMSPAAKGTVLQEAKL
# SR-BI DiI-HDL act – activators of SR-BI mediated HDL lipid uptake | 0.096% of 320,000 active | AID 504775 | CHO ldlA[mSR-BI] cells, DiI-HDL uptake fluorescence, 3 h; 100 = double the neutral-control signal | activation, % at 12.5 µM;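 active means mean replicate activation of at least 60% and every replicate at or above 60%; inconclusive means mean or all-replicate condition met, but not both; inactive means mean below 60% and not all replicates reaching 60%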;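 further: 0% = median plate neutral-control signal and 100% = twice that signal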
#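 system = CHO ldlA[mSR-BI] cells, LDL receptor-null, SR-BI overexpressing | medium = Ham's F12 with 0.5% BSA, HEPES 25 mM, pH 7.4 | probe or stimulus = DiI-HDL 10 µg/mL | compound dosing = single-point compound dose | incubation = compound exposure 3 h, 37 °C | technique = DiI fluorescence, bottom read | read-out = cell-associated DiI fluorescence as measure of HDL uptake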
# Wnt act – activators of Wnt/beta-catenin signaling. Wnt/beta-catenin reporter cell assay, activator, plate reader. activation, % at 9.35 µM. AID 743398. 1.2% of 300,000 active; in the data active means activation above about 30%, passing the limit was not always enough; inconclusive means no clear call, values can overlap the other calls;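 further: 0% = neutral control wells and 100% = positive control wells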
# MITF act – MITF TRPM1 promoter activation in melanoma cells; SK-MEL-5 TRPM1-promoter luciferase, 24 h; % of positive control, neutral wells = 0; AID 588334; 0.75% of 300,000 active; activation, % at 12.5 µM;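 active means mean activation of at least 80% with every replicate also reaching 80%; inconclusive means mean reaches 80% but some replicate falls short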;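 further: 0% = neutral control wells and 100% = parthenolide positive control wells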
# * hit, by the source's call; ? = inconclusive; . = not tested or not shown.
SMILES,HSF-1 act,SR-BI HDL uptake,SR-BI DiI-HDL act,Wnt act,MITF act
Cc1ccc(-n2c(C)cc(C(=O)CSc3nnnn3C)c2C)cc1,24,15,-15,63*,45
Cc1cccc(NC(=O)CCCCCN2C(=O)c3ccccc3C2=O)n1,1,-29,.,.,2
CCOC(=O)CSc1nc2cc3c(cc2cc1C#N)OCCO3,-33,9,-9,8,61
Clc1ccc(-c2cc3ccccc3[nH]2)cc1,46,44,-44,42*,.
O=C(CSc1nnc(-c2ccc(F)cc2)c2ccccc12)Nc1cccc(Cl)c1,15,55,-55,-1,-2
CCOC(=O)C1CCCN(C(=O)c2cc(-c3ccc(C)cc3)on2)C1 (configuration not stated),-10,-1,1,27,9
C#CCOCCOCCOCCNc1nc(N2CCN(C(=O)CCCCCCCCCCNC(=O)[C@H](CCCCN)n3cc(CCO)nn3)CC2)nc(N2CCN(C(=O)CCCCCCCCCCNC(=O)[C@H](CCCN=C(N)N)n3cc(C[C@@H](C)CC)nn3)CC2)n1,.,58,-58,.,-75
c1ccc(OCCSc2nnnn2-c2ccccc2)cc1,69*,4,-4,.,90*
CCc1ccc(NC(=O)c2cc(C)on2)cc1,58*,-3,3,0,?
CCc1nc2c(OCc3ccc(C#N)cc3)cccn2c1N(C)C(=O)c1cccs1,.,.,.,-1,.
COC(=O)C[C@@H]1C=C[C@H](NC(=O)c2ccccc2)[C@@H](CO)O1,.,.,.,-1,.
CCOC(=O)c1cc2c(=O)c3ccccc3oc2nc1C,1,-10,10,11,28
O=C(Nc1cccc(C(=O)NC2CC2)c1)c1ccccc1,.,-20,20,4,11
O=C(Nc1nc2ccccc2[nH]1)c1cccc(Cl)c1,42,-19,19,32*,.
S=C(Nc1ccc(Br)cc1Cl)N1CCCC1,23,3,-3,13,84*
COC(=O)c1cc(S(=O)(=O)C(C)C)c(S(C)=O)s1 (configuration not stated),90*,-19,19,3,.
COc1ccc(NC(=O)c2sccc2C)c([N+](=O)[O-])c1,74*,10,-10,-2,51
O=C(/C=C/c1ccco1)Nc1cccnc1,20,-6,6,53*,42
CCOc1cccc(NC(=O)C2CC(=O)N(C)C(=Nc3cccc(F)c3)S2)c1 (configuration not stated),10,73*,-73,-1,2
Cc1ccccc1OCCC(=O)OCC(=O)N(C)c1c(N)n(Cc2ccccc2)c(=O)[nH]c1=O,2,6,-6,-2,-5
CC(C)C(=O)Nc1cccc(NC(=O)c2cccc(F)c2)c1,9,0,0,-1,1
Cc1csc2nc(CSc3nncn3-c3ccccc3)c(Br)n12,-13,-6,6,.,5
COc1cc(SC)ccc1C(=O)Nc1ccc(C)cc1C,40,58,-58,.,27
COc1cccc(CNCCNC(=O)c2nonc2N)c1,12,-32,32,1,-3
CC1CCN(S(=O)(=O)N2CCC(C(=O)NC(C)c3ccccc3)CC2)CC1 (configuration not stated),.,.,.,-1,.
SMILES,HSF-1 act,SR-BI HDL uptake,SR-BI DiI-HDL act,Wnt act,MITF act
COC(=O)c1cc(NC(=O)c2cccnc2)cc(C(=O)OC)c1,21,14,-14,-1,11
COc1cc2c(cc1NC(=O)c1cccc(Br)c1)CCCC2,2,73*,-73,.,-9
COc1ccc(Br)cc1/C=C/C(=O)c1ccc(NC(C)=O)cc1,.,76*,-77,-9,-81
Cc1ccnc(NC(=O)C2COc3ccccc3O2)c1 (configuration not stated),31,-10,10,58*,88*
O=[N+]([O-])c1nn(-c2ccccc2)n(O)c1=NCc1ccc2c(c1)OCO2,1,-3,3,-12,5
N/C(=N\OC(=O)c1ccc(F)cc1)c1ccc(Br)cc1,35,5,-5,44*,66
O=C(NCc1ccccc1)/C(=C\c1ccc(F)cc1)NC(=O)c1ccco1,.,.,.,0,.
C/C(=N/NC(=O)c1ccc2c(c1)OCO2)c1cccc([N+](=O)[O-])c1,12,-12,12,-2,126*
Cc1cccc(N2C(=O)CC(NNc3nc4ccccc4s3)C2=O)c1 (configuration not stated),109*,-29,29,-4,-1
O=C(Nc1cccn(Cc2c(Cl)cccc2Cl)c1=O)c1ccccc1Cl,89*,13,-13,-4,7
CN1CCCCC(NC(=O)C23CC4CC(CC(C4)C2)C3)C1=O (configuration not stated),.,.,.,-3,.
O=C(/C=C\c1ccccc1OC(=O)c1ccccc1F)c1cc2ccccc2o1,166*,-24,24,-1,23
CC(C)OC(=O)Nc1ccc2c(c1)N(C(=O)CCN1CCOCC1)c1ccccc1CC2,23,-63,63*,0,-3
N/C(=N\OC(=O)c1ccc(Cl)cc1)c1cccnc1,33,-5,5,.,46
Cc1onc(-c2c(F)cccc2Cl)c1C(=O)Nc1nc2ccccc2[nH]1,-3,39,-39,.,10
Cc1ccccc1C(=O)Nc1cccc(NC(=O)c2ccc(F)cc2)c1,5,79*,-79,1,-12
CN(C)c1ccc(NC(=S)N2CCN(c3ncc(C(F)(F)F)cc3Cl)CC2)cc1,-7,16,-16,52*,2
CCN(CC)c1ccc(C=NNc2ccc([N+](=O)[O-])cn2)cc1,.,84*,-84,48*,44
C(=C\c1nc2ccccc2[nH]1)/c1ccccc1,34,21,-21,.,.
O=[N+]([O-])c1cc(Cl)ccc1-c1nc(-c2ccccc2)no1,95*,10,-10,51*,47
CC(OC(=O)c1ccc(-n2cnnn2)cc1)C(=O)Nc1ccccc1F (configuration not stated),.,3,-3,51*,5
CCN(CC)C(=O)C1=C(C)N(Cc2ccccc2)C(=O)C(CC(=O)NC2CC2)C1 (configuration not stated),.,.,.,-1,.
Cc1ccc2nc3sc(C(=O)NCc4ccco4)c(N)c3cc2c1,85*,44,-44,.,57
Cc1ccc2nc(/C=C/c3cccc(F)c3)ccc2c1,49,7,-7,71*,56
Clc1ccccc1OCCCOc1cccc2cccnc12,106*,-1,1,17,.
Cc1ccc2cc(CCNC(=O)c3ccco3)c(=O)[nH]c2c1C,46,-45,45,?,104*
COc1ccc(/C=C/C(=O)Nc2cc(=O)n(C)c(=O)n2C)cc1,60*,-17,17,.,39
O=C1c2ccccc2C(=O)N1CSc1nnnn1-c1ccccc1,22,-27,27,.,.

# From PubChem BioAssay
